Columns and labels:
[1] = biological target: wild type BTK (Homo sapiens, UniProt Q06187); experiment: biochemical; format: binding; conditions: read-out: residence time t1/2
[2] = test system: relapsed/refractory chronic lymphocytic leukemia; experiment: Phase 1/2 BRUIN trial, pirtobrutinib monotherapy, response per iwCLL 2018; format: in vivo, human
Method in brief: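 Relapsed/refractory CLL patients pretreated with covalent BTK inhibitors received test compound monotherapy in a multicenter phase 1/2 trial. Response followed iwCLL 2018 criteria, with data cutoff 5 May 2023. ORR was the proportion with best response of partial response with lymphocytosis or better, with 2-sided 95% CI from the exact binomial. PBMCs at baseline and progression underwent targeted NGS; a more sensitive assay had 0.5% VAF LoD.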

[3] = test system: BTK mutants with kinase activity (Y545N, V416L, T474I, C481S+T474I) in Ramos BTK KO cells; format: cell-based; conditions: variants with kinase activity vs wild type

wild type BTK, sequence (Q06187 whole entry): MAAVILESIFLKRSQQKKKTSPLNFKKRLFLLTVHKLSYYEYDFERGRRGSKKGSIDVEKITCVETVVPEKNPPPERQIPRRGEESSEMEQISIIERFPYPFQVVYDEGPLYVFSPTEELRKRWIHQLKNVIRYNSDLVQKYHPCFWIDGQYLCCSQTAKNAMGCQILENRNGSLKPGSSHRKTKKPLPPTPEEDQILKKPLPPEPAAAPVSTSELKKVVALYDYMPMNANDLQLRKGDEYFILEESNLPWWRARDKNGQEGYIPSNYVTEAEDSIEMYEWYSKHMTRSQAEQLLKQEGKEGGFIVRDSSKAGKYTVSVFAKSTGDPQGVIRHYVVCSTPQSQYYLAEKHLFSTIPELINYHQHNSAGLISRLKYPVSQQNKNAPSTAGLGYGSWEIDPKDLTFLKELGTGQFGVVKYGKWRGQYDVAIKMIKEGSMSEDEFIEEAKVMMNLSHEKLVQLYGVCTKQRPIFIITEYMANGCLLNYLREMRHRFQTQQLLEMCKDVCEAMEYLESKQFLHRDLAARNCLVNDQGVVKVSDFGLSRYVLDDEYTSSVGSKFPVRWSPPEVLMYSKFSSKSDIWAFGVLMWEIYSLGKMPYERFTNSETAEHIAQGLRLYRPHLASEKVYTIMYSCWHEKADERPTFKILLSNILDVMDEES

COc1ccc(F)cc1C(=O)NCc1ccc(-c2nn([C@@H](C)C(F)(F)F)c(N)c2C(N)=O)cc1 [Pirtobrutinib]
residence time [1]: 336 min | BOR ([2]; 3 patients with detectable BTK L528W at baseline): partial response, stable disease, and PD | BOR ([2]; 6 patients with detectable BTK T474x at baseline): PR (4), SD (1), and PD (1 | Median PFS (95%CI) ([2]; Patients with PD and longitudinal samples n=88): 10.3 months | patients who experienced PD on pirtobrutinib ([2]; overall population, median follow-up of 29 months, 139 patients): 57% | median PFS ([2]; patients with baseline BTK T474x (standard and high sensitivity), 95% CI, 7.4-22.3): 9.2 months | sensitivity to inhibition in cellular BTK phosphorylation assays [3]: less sensitive

— article PMC12824664 (Blood, 2025)
